Measured values reported in ChEMBL document CHEMBL4138127, “Synthesis and evaluation of new pyridyl/pyrazinyl thiourea derivatives: Neuroprotection against amyloid-β-induced toxicity” (Eur J Med Chem, 2017).

Tests used:
Mus musculus [1] = organism: Mus musculus; assay: Inhibition of amyloid beta (1 to 42)-induced mPTP opening in mouse HT22 cells assessed as reduction in mitochondrial membrane potential loss by measuring green to red fluorescence ratio at 5 uM preincubated for 10 mins followed by amyloid beta (1 to 42) addition measured every 1 hr for 3 hrs by JC1 staining based fluorescence assay relative to control; type: cell-based
How it was run: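 HT-22 cells were seeded at 30,000 per well the day before and loaded with JC-1 (7.5 µM final) in phenol red-free Opti-MEM for 1 h 15 min at 37 °C, then PBS-washed. Compound solution (5 µM in Opti-MEM) was added for 10 min at 37 °C, followed by Aβ1-42 solution (5 µM). Red (ex/em 530/580) and green (485/530) fluorescence were read hourly for 3 h. Green/red ratio change was normalized to vehicle control as 100%.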

Mus musculus [2] = organism: Mus musculus; assay: Inhibition of mPTP opening in mouse HT22 cells assessed as protection against amyloid beta (1 to 42)-induced toxicity by measuring cell viability at 5 uM preincubated for 10 mins followed by amyloid beta (1 to 42) addition measured after 24 hrs by MTT assay (reference value: 50 to 70%); type: cell-based
How it was run: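 HT-22 cells were seeded at 5000 per well the day before. Compound was added as a 10 µM solution for 10 min at 37 °C, then an equal volume of 10 µM Aβ1-42 was added, and cells were incubated 24 h at 37 °C. The table footnote states 5 µM of each. Viability was read by MTT (2 h, acidic Triton/isopropanol solubilization, A570). Protection was scaled to vehicle + Aβ as 0% and vehicle alone as 100%.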

ATP synthase = assay: Inhibition of ATP synthase in mouse HT22 cells assessed as ATP production at 5 uM after 7 hrs by luciferase based assay relative to control; type: cell-based; design: scale not given: the % may be the effect or the level left; conditions: read-out: Activity
How it was run: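 HT-22 cells were seeded at 10,000 per well one day before, then given 5 µM compound for 7 h at 37 °C. After PBS washes, cells were lysed in 1% Triton X-100 in TBST. Protein was measured by BCA, and equal lysate amounts were assayed for ATP with a luciferase-based kit. Vehicle control was subtracted and percent inhibition was calculated relative to vehicle control ATP.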

[3] = Cytotoxicity against mouse HT22 cells assessed as cell viability at 5 uM after 24 hrs by MTT assay relative to control; type: cell-based, HT-22; conditions: read-out: Activity
How it was run: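 HT-22 mouse hippocampal cells were grown in DMEM with 10% FBS and penicillin/streptomycin at 37 °C under 5% CO2, seeded at 5000 per well and exposed to 5 µM compound for 24 h at 37 °C. MTT was added for 2 h, then formazan was dissolved in 10% Triton X-100/isopropanol/0.1 M HCl for 1 h at room temperature. A570 was read and vehicle control OD subtracted to give viability.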

Row | SMILES | Ratio (Mus musculus [1]) [%] | Activity (Mus musculus [2]) [%] | activity at 7 h, 5 µM (ATP synthase) [%] | viability at 24 h, 5 µM [3] [%]
1 | CC(C)(C)NC(=S)Nc1ncccc1OCc1cccc(F)c1 | 123 |  |  | 
2 | S=C(Nc1cccc(Cl)c1)Nc1nccnc1OCc1ccccc1Cl | 30.8 | 29.6 | 98 | 114
3 | CC(C)NC(=S)Nc1ncccc1OCc1ccccc1 | 45.2 |  |  | 
4 | S=C(Nc1cccc(Cl)c1)Nc1ncccc1OCc1ccccc1Cl | 14.2 | 22.7 | 103 | 116
5 | S=C(NCc1ccccc1)Nc1ncccc1OCc1ccccc1 | 75.3 |  |  | 
6 | CC(C)(C)NC(=S)Nc1nccnc1OCc1cccc(F)c1 | 28.1 | 13.2 | 99.7 | 101
7 | CCNC(=S)Nc1ncccc1OCc1ccccc1 | 66.8 |  |  | 
8 | CC(C)(C)NC(=S)Nc1ncccc1OCc1ccccc1 | 91 |  |  | 
9 | CC(C)NC(=S)Nc1ncccc1OCc1cccc(F)c1 | 86 |  |  | 
10 | S=C(Nc1ncccc1OCc1cccc(Cl)c1)Nc1cccc2ccccc12 | 26 | 18.6 | 107 | 123
11 | Cc1ccc(NC(=S)Nc2ncccc2OCc2ccccc2)cc1 | 23.3 |  | 66 | 
12 | Cc1ccc(NC(=S)Nc2nccnc2OCc2cccc(F)c2)cc1 | 4.6 | 69.3 | 102 | 96.4
13 | Cc1ccc(NC(=S)Nc2ncccc2OCc2ccccc2Cl)cc1 | 13 | 6.6 | 102 | 93.5
14 | S=C(Nc1cccc(Cl)c1)Nc1ncccc1OCc1ccccc1 | 25.3 |  | 68 | 
15 | NC(=O)CN1CCCC1=O [PIRACETAM] |  | 29 | 88 | 
16 | Fc1cccc(COc2cccnc2NC(=S)Nc2cccc3ccccc23)c1 | 16.7 | 48.2 | 100 | 102
17 | S=C(Nc1ncccc1OCc1ccccc1Cl)Nc1cccc2ccccc12 | 17.5 | 9.5 | 100 | 89.3
18 | CC(C)NC(=S)Nc1nccnc1OCc1ccccc1Cl | 56.3 |  |  | 
19 | S=C(NCc1ccccc1)Nc1nccnc1OCc1ccccc1Cl | 5.3 | 3.8 | 85.1 | 105
20 | CCNC(=S)Nc1ncccc1OCc1cccc(F)c1 | 88.7 |  |  | 
21 | CCNC(=S)Nc1ncccc1OCc1ccccc1Cl | 94.1 |  |  | 
22 | S=C(Nc1cccc(Cl)c1)Nc1ncccc1OCc1cccc(Cl)c1 | 38 | 51.8 | 104 | 98.3
23 | Cc1ccc(NC(=S)Nc2ncccc2OCc2cccc(Cl)c2)cc1 | 26 | 22.8 | 94.5 | 96.2
24 | CC(C)(C)NC(=S)Nc1ncccc1OCc1cccc(Cl)c1 | 112 |  |  | 
25 | CC(C)NC(=S)Nc1ncccc1OCc1ccccc1Cl | 31.7 | -6.7 | 93.7 | 99.3
26 | S=C(Nc1ncccc1OCc1ccccc1)Nc1cccc2ccccc12 | 17.1 |  | 65 | 
27 | CC(C)NC(=S)Nc1nccnc1OCc1cccc(F)c1 | 43.1 |  |  | 
